{"source": "ChEMBL document CHEMBL4028857", "about": "“Anchimerically Activated ProTides as Inhibitors of Cap-Dependent Translation and Inducers of Chemosensitization in Mantle Cell Lymphoma” (J Med Chem, 2017)", "key": {"[1]": {"experiment": "Antiproliferative activity against human Mino cells at 200 uM preincubated for 48 hrs followed by thymidine addition measure after 16 hrs by Thymidine incorporation assay", "format": "functional", "in_short": "(§1)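 MCL lines treated 48 h with compound re-added daily, alone or with co-drug (ibrutinib 25 µM where used), then thymidine added for a further 16 h; proliferation read as thymidine incorporation.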"}, "[2]": {"target": "Eukaryotic translation initiation factor 4E-binding protein 1 (Homo sapiens) (UniProt Q13541)", "sequence (Q13541 whole entry)": "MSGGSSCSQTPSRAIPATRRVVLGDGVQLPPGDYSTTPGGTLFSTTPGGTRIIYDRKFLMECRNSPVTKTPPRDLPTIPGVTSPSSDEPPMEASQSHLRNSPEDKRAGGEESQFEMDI", "experiment": "Inhibition of 4EBP1 phosphorylation at Ser 65 residues in human Mino cells at 100 uM after 48 hrs in presence of ibrutinib by Western blot analysis", "format": "cell-based", "in_short": "(§2)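 MCL lines treated 48 h with compound; protein quantified and Western blotted with eIF4E, eIF4G, actin, c-Myc and Bcl-2 antibodies.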"}, "[3]": {"experiment": "(§3) Prodrug activation in human Mino cells assessed as 9-((2R,3R,4S,5R)-5-(((((2-(1H-Indol-3-yl)ethyl)amino)-(hydroxy)phosphoryl)oxy)methyl)-3,4-dihydroxytetrahydrofuran-2-yl)-2-amino-7-(2-(4-chlorophenoxy)ethyl)-6-oxo-6,9-dihydro-1H-purin-7-ium formation per 5 million cells at 150 uM after 12 hrs by LC-MS/MS analysis", "format": "cell-based", "in_short": "(§4)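 Mantle cell lymphoma cells (five million) grown in RPMI with 10% FBS, penicillin/streptomycin and L-glutamine at 37 °C, 5% CO2, then exposed to 150 µM compound for 12 h at 37 °C. Washed with ice-cold PBS, pellet extracted in MeOH/NH4OAc (60:40) with 80 fmol internal standards, three liquid-N2 freeze–thaw cycles, filtered, dried, redissolved in 20 mM HEPES pH 7.2. Analysed by LC-MS/MS against a standard curve.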"}, "[4]": {"experiment": "Cmax in Sprague-Dawley rat at 25 mg/kg, po measured at 30 mins post dose by LC-MS/MS analysis", "format": "ADME, organism-based", "set-up": "dose 25 mg/kg, route oral", "details": "in vivo", "in_short": "(§5)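 Female Sprague-Dawley rats (250-274 g, n=3, catheterized femoral/jugular veins) dosed once p.o. by gavage (25 mg/kg) then, after a 3-day washout, i.v. (2.5 mg/kg). Formulation: 10 mg/mL in 0.5% aqueous CMC with 5% DMSO. Serial blood draws to 480 min into K2EDTA; plasma protein-precipitated with acetonitrile plus internal standards; LC-MS/MS (positive MRM); non-compartmental PK; %F from dose-normalized AUC per rat.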"}, "[5]": {"target": "Eukaryotic translation initiation factor 4E (Homo sapiens) (UniProt P06730)", "sequence (P06730 whole entry)": "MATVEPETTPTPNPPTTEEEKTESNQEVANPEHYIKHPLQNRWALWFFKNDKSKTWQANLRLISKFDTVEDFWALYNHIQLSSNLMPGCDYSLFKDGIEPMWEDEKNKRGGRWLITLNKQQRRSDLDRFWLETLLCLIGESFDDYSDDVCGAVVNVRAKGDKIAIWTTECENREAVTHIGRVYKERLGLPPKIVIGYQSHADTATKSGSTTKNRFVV", "experiment": "Inhibition of eIF4E in human Mino cells assessed as down regulation of Bcl-2 expression at 50 to 200 uM after 48 hrs by Western blot method", "format": "cell-based", "in_short": "as §2"}, "[6]": {"experiment": "Half life in Sprague-Dawley rat plasma at 150 uM at pH 7.4 by RP-LCMS analysis", "format": "ADME", "in_short": "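Pooled female Sprague-Dawley rat plasma, pre-warmed 2 min at 37 °C, incubated with compound in triplicate at 37 °C to follow deprotection and half-life.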"}, "[7]": {"target": "Eukaryotic translation initiation factor 4E (Homo sapiens) (UniProt P06730)", "experiment": "Inhibition of eIF4E in human GRANTA-519 cells assessed as down regulation of c-Myc protein expression after 48 hrs by Western blot method", "format": "cell-based", "in_short": "as §2"}, "Rattus norvegicus [8]": {"tested_on": "Rattus norvegicus", "experiment": "AUC (0 to 8 hrs) in Sprague-Dawley rat plasma assessed as 9-((2R,3R,4S,5R)-5-(((((2-(1H-Indol-3-yl)ethyl)amino)-(hydroxy)phosphoryl)oxy)methyl)-3,4-dihydroxytetrahydrofuran-2-yl)-2-amino-7-(2-(4-chlorophenoxy)ethyl)-6-oxo-6,9-dihydro-1H-purin-7-ium at 25 mg/kg, po by LC-MS/MS analysis", "format": "ADME, organism-based", "set-up": "time < 8 hr, dose 25 mg/kg, route oral", "details": "in vivo", "in_short": "as §5"}, "[9]": {"experiment": "Cytotoxicity against human Mino cells assessed as reduction in cell survival at 100 uM after 48 hrs in presence of ibrutinib by Annexin V/propidium iodide based flow cytometric analysis", "in_short": "(§6)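 MCL lines treated 48 h with compound re-added daily (alone or with co-drug; ibrutinib 25 µM), then survival assessed by Annexin V/PI flow cytometry.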"}, "Mino": {"tested_on": "Mino", "experiment": "Antiproliferative activity against human Mino cells at 100 uM preincubated for 48 hrs followed by thymidine addition measure after 16 hrs by Thymidine incorporation assay", "format": "functional, cell-based", "in_short": "as §1"}, "[10]": {"experiment": "Half life in HEPES buffer at 80 uM at pH 2 by RP-HPLC analysis", "format": "physicochemical", "in_short": "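Compound at 80 µM in 20 mM HEPES (pH 7.2 or 2.0) incubated at 37 °C; aliquots analyzed by RP-HPLC at 0, 1, 4, 6, 12, 18 and 24 h to follow methylthioalkyl deprotection and derive half-life.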"}, "Rattus norvegicus [11]": {"tested_on": "Rattus norvegicus", "experiment": "AUC (0 to 8 hrs) in Sprague-Dawley rat plasma assessed as 9-((2R,3R,4S,5R)-5-(((((2-(1H-Indol-3-yl)ethyl)amino)-(hydroxy)phosphoryl)oxy)methyl)-3,4-dihydroxytetrahydrofuran-2-yl)-2-amino-7-(2-(4-chlorophenoxy)ethyl)-6-oxo-6,9-dihydro-1H-purin-7-ium at 2.5 mg/kg, iv by LC-MS/MS analysis", "format": "ADME, organism-based", "set-up": "time < 8 hr, dose 2.5 mg/kg, route intravenous", "details": "in vivo", "in_short": "as §5"}, "[12]": {"target": "Eukaryotic translation initiation factor 4E (Homo sapiens) (UniProt P06730)", "experiment": "Inhibition of eIF4E in human Mino cells assessed as down regulation of c-Myc protein expression at 100 uM after 48 hrs by Western blot analysis", "format": "cell-based", "in_short": "as §2"}, "[13]": {"target": "Eukaryotic translation initiation factor 4E (Homo sapiens) (UniProt P06730)", "experiment": "Inhibition of eIF4E in human Mino cells assessed as potentiation of ibrutinib induced antiproliferation at 100 uM preincubated for 48 hrs followed by thymidine addition measure after 16 hrs by Thymidine incorporation assay", "format": "cell-based", "in_short": "as §1"}, "[14]": {"experiment": "Antiproliferative activity against human Mino cells after 48 hrs by Annexin V/propidium iodide based flow cytometric analysis", "format": "functional, cell-based", "in_short": "as §6"}, "Granta-519": {"tested_on": "Granta-519", "experiment": "as §3, with “GRANTA-519” for “Mino”", "format": "cell-based", "details": "granta-519, 12 h", "in_short": "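Five million MCL cells in RPMI/10% FBS with penicillin, streptomycin and L-glutamine were exposed to compound (150 µM) for 12 h at 37 °C. Cells were washed in cold PBS, extracted in MeOH/NH4OAc (60:40) with 80 fmol internal standards, freeze-thawed three times, then filtered and dried. Residue was taken up in HEPES for LC-MS/MS, quantified against an internal-standard curve.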"}, "[15]": {"target": "Adenosine 5'-monophosphoramidase HINT1 (Homo sapiens, UniProt P49773)", "sequence (P49773 whole entry)": "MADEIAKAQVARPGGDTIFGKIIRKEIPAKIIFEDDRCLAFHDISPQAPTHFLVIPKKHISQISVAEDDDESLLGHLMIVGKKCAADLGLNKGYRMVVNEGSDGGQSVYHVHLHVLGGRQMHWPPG", "experiment": "Prodrug activation in human GRANTA-519 cells assessed as hint1-mediated 2-amino-7-(2-(4-chlorophenoxy)ethyl)-9-((2R,3R,4S,5R)-3,4-dihydroxy-5-(phosphonooxymethyl)tetrahydrofuran-2-yl)-6-oxo-6,9-dihydro-1H-purin-7-ium formation per 5 million cells at 150 uM after 12 hrs by LC-MS/MS analysis relative to 9-((2R,3R,4S,5R)-5-(((((2-(1H-Indol-3-yl)ethyl)amino)-(hydroxy)phosphoryl)oxy)methyl)-3,4-dihydroxytetrahydrofuran-2-yl)-2-amino-7-(2-(4-chlorophenoxy)ethyl)-6-oxo-6,9-dihydro-1H-purin-7-ium", "format": "cell-based", "in_short": "as §4"}, "[16]": {"target": "Eukaryotic translation initiation factor 4E (Homo sapiens) (UniProt P06730)", "experiment": "Inhibition of eIF4E in human GRANTA-519 cells assessed as disruption of interaction between protein and mRNA 5'-cap at 10 to 100 uM by m7GTP pull-down assay", "format": "cell-based", "in_short": "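Eight to ten million treated MCL cells washed in cold PBS, lysed in cap binding buffer, and eIF4E binding captured on m7GTP-Sepharose beads (pull-down).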"}, "[17]": {"experiment": "Cytotoxicity against human Mino cells assessed as reduction in cell survival at 100 uM after 48 hrs in presence of dexamethasone by Annexin V/propidium iodide based flow cytometric analysis", "in_short": "as §6"}, "Z-138": {"tested_on": "Z-138", "experiment": "as §3, with “Z138” for “Mino”", "format": "cell-based", "details": "z-138, 12 h", "in_short": "as §4"}, "[18]": {"target": "Eukaryotic translation initiation factor 4E-binding protein 1 (Homo sapiens) (UniProt Q13541)", "experiment": "Inhibition of 4EBP1 phosphorylation at Thr 37/46 residues in human Mino cells at 100 uM after 48 hrs by Western blot analysis", "format": "cell-based", "in_short": "as §2"}}, "note": "Activity calls are given as the source filed them. The calls are words filed in the database; no cut-off is given here.", "data": [{"smiles": "CSCCOP(=O)(NCCc1c[nH]c2ccccc12)OC[C@H]1O[C@@H](n2c[n+](CCOc3ccc(Cl)cc3)c3c(=O)[nH]c(N)nc32)[C@H](O)[C@@H]1O", "note": "(stereo partly specified)", "values": [{"measurement": "Activity", "setting": "[1]", "value": 100, "unit": "%"}, {"measurement": "inhibition", "setting": "[2]", "value": "Active"}, {"measurement": "Drug metabolism", "setting": "[3]", "value": 64.6, "unit": "pmol"}, {"measurement": "Cmax", "setting": "[4]", "value": 5, "unit": "ng/mL"}, {"measurement": "inhibition", "setting": "[5]", "value": "inactive"}, {"measurement": "half-life at 150 µM", "setting": "[6]", "value": 7.2, "unit": "h"}, {"measurement": "inhibition", "setting": "[7]", "value": "Dose-dependent effect"}, {"measurement": "AUC", "setting": "Rattus norvegicus [8]", "value": 2.6, "unit": "µg·min/mL"}, {"measurement": "Activity", "setting": "[9]", "value": "Toxic"}, {"measurement": "Activity", "setting": "Mino", "value": "Active"}, {"measurement": "half-life at 80 µM", "setting": "[10]", "value": 5, "unit": "h"}, {"measurement": "AUC", "setting": "Rattus norvegicus [11]", "value": 0.5, "unit": "µg·min/mL"}, {"measurement": "inhibition", "setting": "[12]", "value": "Active"}, {"measurement": "inhibition", "setting": "[13]", "value": "Active"}, {"measurement": "IC50", "setting": "[14]", "value": "> 200", "unit": "µM"}, {"measurement": "Drug metabolism", "setting": "Granta-519", "value": 0.33, "unit": "pmol"}, {"measurement": "fold change (FC)", "setting": "[15]", "value": 1.9}, {"measurement": "inhibition", "setting": "[16]", "value": "Active"}, {"measurement": "Activity", "setting": "[17]", "value": "Toxic"}, {"measurement": "Drug metabolism", "setting": "Z-138", "value": 37.3, "unit": "pmol"}, {"measurement": "inhibition", "setting": "[18]", "value": "inactive"}]}]}
